How the values were obtained:
[1] = target: Replicase polyprotein 1ab (Severe acute respiratory syndrome coronavirus 2, UniProt P0DTD1); assay: Inhibition of recombinant SARS-CoV-2 3CLpro using Dacyl-KTSAVLQSGFRKME-Edans as substrate preincubated for 10 mins followed by substrate addition measured for 5 mins by FRET assay
[2] = Half life in ICR mouse at 20 mg/kg, po measured for 24 hrs by LC-MS/MS analysis; assay type: ADME, organism-based; details: in vivo
Procedure, shortened: (§1)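 ICR mice, three per group, randomly assigned, received a single 20 mg/kg oral dose, with a parallel 10 mg/kg IV group for bioavailability. Blood was sampled at 0.25, 0.5, 1, 2, 4, 6, 8 and 24 h. Plasma was protein-precipitated with MeOH plus internal standard and quantified by LC-MS/MS. Parameters came from non-compartmental analysis.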

[3] = tested on: Vero C1008; assay: Cytotoxicity against African green monkey Vero E6 cells incubated for 48 hrs by Luminescent cell viability assay; assay type: toxicity, cell-based; details: chlorocebus sabaeus, vero c1008, 48 h
Procedure, shortened: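 Vero E6 cells were seeded at 2.5 × 10³/well and grown 48 h, then exposed to compound at 0.5–200 μM for a further 48 h (n = 3). Viability was read by a luminescent cell-viability reagent after 10 min. Values came from curve fitting.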

[4] = target: Chymotrypsinogen A (Bos taurus) (UniProt P00766); assay: Inhibition of bovine pancreatic alpha-chymotrypsin using N-succinyl-AAPF-AMC as substrate at 20 uM preincubated for 10 mins followed by substrate addition measured for 10 mins by fluorescence based assay relative to control; details: time 20.0 min
Procedure, shortened: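 Chymotrypsin (5 nM final) was preincubated 10 min with 20 μM compound in PBS, pH 7.4. The reaction was started with N-succinyl-AAPF-AMC (10 μM final). Fluorescence (ex 380/em 460 nm) was read every 1 min for 10 min.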

[5] = AUC (0 to t) in ICR mouse at 20 mg/kg, po measured for 24 hrs by LC-MS/MS analysis; assay type: ADME, organism-based; details: in vivo; procedure, shortened: as §1
[6] = AUC (0 to infinity) in ICR mouse at 10 mg/kg, iv measured for 24 hrs by LC-MS/MS analysis; assay type: ADME, organism-based; details: in vivo
Procedure, shortened: (§2)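 Male/female unspecified ICR mice, three per group, randomly assigned, given a single intravenous dose of 10 mg/kg. Whole blood was drawn at 0.083, 0.25, 0.5, 1, 2, 4, 8 and 24 h. Plasma (20 μL) was precipitated with MeOH containing internal standard, then analysed by LC-MS/MS. Parameters came from non-compartmental analysis.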

[7] = tested on: SARS-CoV-2; assay: Antiviral activity against SARS-CoV-2 WIV04 infected in African green monkey Vero E6 cells assessed as reduction in viral replication preincubated cells for 1 hr followed by viral infection for 24 hrs by real-time fluorescence quantitative PCR method; assay type: functional, organism-based; details: Severe acute respiratory syndrome coronavirus 2, WIV04, Vero C1008
[8] = Half life in ICR mouse at 10 mg/kg, iv measured for 24 hrs by LC-MS/MS analysis; assay type: ADME, organism-based; details: in vivo; procedure, shortened: as §2
[9] = Cmax in ICR mouse at 20 mg/kg, po measured for 24 hrs by LC-MS/MS analysis; assay type: ADME, organism-based; details: in vivo; procedure, shortened: as §1
[10] = target: Procathepsin L (Homo sapiens) (UniProt P07711); assay: Inhibition of cathepsin L (unknown origin) using Z-FR-AMC at 20 uM as substrate measured for 10 mins by fluorescence based assay relative to control
Sequence of Procathepsin L (Homo sapiens) (P07711 114-333 limits assumed): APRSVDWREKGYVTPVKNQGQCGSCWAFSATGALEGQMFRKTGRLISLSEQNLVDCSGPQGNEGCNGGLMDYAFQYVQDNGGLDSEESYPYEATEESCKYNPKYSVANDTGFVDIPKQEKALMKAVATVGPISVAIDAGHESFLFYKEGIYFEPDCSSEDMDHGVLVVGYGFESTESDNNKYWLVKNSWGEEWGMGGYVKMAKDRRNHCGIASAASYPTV

[11] = AUC (0 to infinity) in ICR mouse at 20 mg/kg, po measured for 24 hrs by LC-MS/MS analysis; assay type: ADME, organism-based; details: in vivo; procedure, shortened: as §1
[12] = Selectivity index, ratio of CC50 for African green monkey Vero E6 cells to EC50 for SARS-CoV-2 WIV04 infected in African green monkey Vero E6 cells; assay type: toxicity; details: read-out: Ratio CC50/EC50
[13] = AUC (0 to t) in ICR mouse at 10 mg/kg, iv measured for 24 hrs by LC-MS/MS analysis; assay type: ADME, organism-based; details: in vivo; procedure, shortened: as §2
[14] = Oral bioavailability in ICR mouse at 20 mg/kg measured for 24 hrs by LC-MS/MS analysis; assay type: ADME, organism-based; details: in vivo; procedure, shortened: as §1

Compound	IC50 [1] [µM]	t1/2 [2] [min]	AUCt [5] [µg·h/mL]	AUC [6] [µg·h/mL]	t1/2 [8] [min]	Cmax [9] [µg/mL]	AUC [11] [µg·h/mL]	AUCt [13] [µg·h/mL]	F [14] [%]	further results
CC(C)(F)C(=O)N[C@H](C(=O)N1[C@@H]2CC[C@@H](C2)[C@H]1C(=O)N[C@@H](C[C@@H]1CCNC1=O)C(=O)c1nc2ccccc2s1)C(C)(C)C	1.27	–	–	–	–	–	–	–	–	–
COc1ccc(C[C@H](NS(=O)(=O)C(F)(F)F)C(=O)N2[C@@H]3CC[C@@H](C3)[C@H]2C(=O)N[C@@H](C[C@@H]2CCNC2=O)C(=O)c2nc3ccccc3s2)cc1	5.34	–	–	–	–	–	–	–	–	–
[2H]C([2H])([2H])C(=O)N[C@H](C(=O)N1[C@@H]2CC[C@@H](C2)[C@H]1C(=O)N[C@@H](C[C@@H]1CCNC1=O)C(=O)c1nc2ccccc2s1)C(C)(C)C	0.527	–	–	–	–	–	–	–	–	–
O=C1NCC[C@H]1C[C@H](NC(=O)[C@@H]1[C@H]2CC[C@H](C2)N1C(=O)[C@@H](NS(=O)(=O)C(F)(F)F)C12CC3CC(CC(C3)C1)C2)C(=O)c1nc2ccccc2s1	1.65	126	32.473	34.308	82.8	9.327	33.207	33.78	48.1	CC50 [3]: 54 µM; inhibition [4]: 55.8%; EC50 [7]: 0.18 µM; inhibition [10]: 27%; selectivity ratio [12]: 300
CC(C)(C)[C@H](NS(=O)(=O)C(F)(F)F)C(=O)N1[C@@H]2CC[C@@H](C2)[C@H]1C(=O)N[C@@H](C[C@@H]1CCNC1=O)C(=O)c1nc2ccccc2s1	0.868	45.6	5.143	3.857	44.4	3.342	5.153	3.783	67.98	CC50 [3]: 137 µM; EC50 [7]: 0.32 µM; selectivity ratio [12]: 429
CN(C)S(=O)(=O)N[C@H](C(=O)N1[C@@H]2CC[C@@H](C2)[C@H]1C(=O)N[C@@H](C[C@@H]1CCNC1=O)C(=O)c1nc2ccccc2s1)C(C)(C)C	0.584	–	–	–	–	–	–	–	–	–
O=C1NCC[C@H]1C[C@H](NC(=O)[C@@H]1[C@H]2CC[C@H](C2)N1C(=O)[C@H](CC1CCCCC1)NS(=O)(=O)C(F)(F)F)C(=O)c1nc2ccccc2s1	5.14	–	–	–	–	–	–	–	–	–
CC(C)(C)[C@H](NC(=O)C(F)(F)F)C(=O)N1C[C@H]2[C@@H]([C@H]1C(=O)N[C@H](C#N)C[C@@H]1CCNC1=O)C2(C)C [NIRMATRELVIR]	–	30.6	1.023	2.241	25.2	1.819	1.029	2.24	22.85	CC50 [3]: > 500 µM
CC(C)(C)OC[C@H](NS(=O)(=O)C(F)(F)F)C(=O)N1[C@@H]2CC[C@@H](C2)[C@H]1C(=O)N[C@@H](C[C@@H]1CCNC1=O)C(=O)c1nc2ccccc2s1	2.74	–	–	–	–	–	–	–	–	–
CC(C)(C)[C@H](NC(=O)C(F)(F)F)C(=O)N1[C@@H]2CC[C@@H](C2)[C@H]1C(=O)N[C@@H](C[C@@H]1CCNC1=O)C(=O)c1nc2ccccc2s1	0.11	54.6	2.155	2.284	28.2	1.597	2.161	2.281	47.25	–
CC(C)(C)OC(=O)N[C@H](C(=O)N1[C@@H]2CC[C@@H](C2)[C@H]1C(=O)N[C@@H](C[C@@H]1CCNC1=O)C(=O)c1nc2ccccc2s1)C(C)(C)C	5	–	–	–	–	–	–	–	–	–
